Measured values from ChEMBL document CHEMBL5715960, “Epigenetic Co-Deregulation of EZH2/TET1 is a Senescence-Countering, Actionable Vulnerability in Triple-Negative Breast Cancer” (Theranostics, 2019).
Activity calls are given as the source filed them.

Assays:
MDA-MB-436 [1] = test: Effect on […] in human MDA-MB-436 cells assessed as repression in TET1 promoter H3K27me3 by ChiP-qPCR analysis; type: functional, cell-based
Summary of the method: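 ChIP-qPCR on MDA-MB-231 and MDA-MB-436 cells exposed to GSK343 or DMSO. Chromatin pulled down with anti-H3K27me3 antibody and amplified with primers specific for the TET1 promoter. Input (no immunoprecipitation) serves as internal control and anti-IgG as negative control. Mean ± SD, triplicate unless stated.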

MDA-MB-436 [2] = test: Upregulation of TET1 in human MDA-MB-436 cells at 2 uM for 2 days by immunoblot analysis; type: functional, cell-based; details: time 2.0 day
MDA-MB-436 [3] = test: Effect on human MDA-MB-436 cells expressing shTET1 assessed as increase in H3K9me3 cascade by immunoblot analysis; type: functional, cell-based
MDA-MB-231 [4] = test: Induction of apoptosis in human MDA-MB-231 cells xenografted in Crl:NU-Foxn1-nu/nu mouse assessed as apoptotic cells in tumor administered at 5 mg/kg, ip in presence of adriamycin treated for 21 days by TUNEL staining analysis; type: functional, organism-based; details: time 21.0 day
Summary of the method: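 TUNEL staining of xenograft tumor sections. Dosing started when tumors reached about 50 mm3: twice-weekly intraperitoneal GSK343 5 mg/kg, adriamycin 1 mg/kg, the combination, or DMSO solvent control, for 21 days.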

MDA-MB-231 [5] = test: Effect on human MDA-MB-231 cells expressing shTET1 assessed as increase in H3K9me3 cascade by immunoblot analysis; type: functional, cell-based
MDA-MB-436 [6] = test: Effect on human MDA-MB-436 cells assessed as apoptotic phenotype by measuring increase in BIM expression level at 2 uM in presence of adriamycin by immunoblot analysis; type: functional, cell-based
Summary of the method: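 Immunoblot of cell lysates after 0.05 µg/ml adriamycin alone, with 2 µM GSK343, or DMSO. α-Tubulin and total H3 used as loading controls.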

MDA-MB-231 [7] = test: Antitumor activity against human MDA-MB-231 cells xenografted in Crl:NU-Foxn1-nu/nu mouse assessed as reduction in tumor administered at 5 mg/kg, ip in presence of adriamycin treated for 21 days; type: functional, organism-based; details: time 21.0 day
MDA-MB-231 [8] = test: Antiproliferative activity in human MDA-MB-231 cells assessed as increase in C12FDG based fluorescent SA-beta-gal positive cells at 2 uM in presence of adriamycin by FACS analysis; type: functional, cell-based
Summary of the method: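 Cells given 0.005 µg/ml adriamycin with or without 2 µM GSK343, or DMSO; SA-β-gal activity detected with C12FDG fluorescent substrate by flow cytometry, reported as percent positive cells. Mean ± SD.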

MCF7 [9] = test: Antiproliferative activity in human MCF7 cells assessed as increase in SA-beta-gal positive cells at 2 uM for 5 days by SA-beta-gal staining analysis; type: toxicity, cell-based; details: mcf7, 120 h, time 5 day
Summary of the method: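 GSK343 2 µM or DMSO for 5 days, then chromogenic SA-β-gal staining and counting of positive cells. Triplicate; mean ± SD.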

MCF7 [10] = test: Effect on human MCF7 cells assessed as increase in TET1 transcription by qRT-PCR analysis; type: functional, cell-based
Summary of the method: (§1)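 qRT-PCR of TET1, TET2 and TET3 transcripts in breast cancer cells exposed to GSK343 (2 µM unless otherwise indicated), shown relative to DMSO-treated cells. Mean ± SD, triplicate unless stated.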

MDA-MB-436 [11] = test: Effect on human MDA-MB-436 cells expressing shTET1 assessed as reduction in cyclinA by immunoblot analysis; type: functional, cell-based
MDA-MB-436 [12] = test: Effect on human MDA-MB-436 cells expressing shTET1 assessed as reduction in PCNA by immunoblot analysis; type: functional, cell-based
MDA-MB-231 [13] = test: Antiproliferative activity against human MDA-MB-231 cells assessed as increase in global H3K9me3 expression level by immunoblot analysis; type: functional, cell-based
Summary of the method: (§2)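 Cells exposed to GSK343 at 2 µM (standard level unless stated otherwise), lysed and immunoblotted; α-tubulin and total H3 as loading controls.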

MDA-MB-436 [14] = test: Induction of apoptosis in human MDA-MB-436 cells assessed as decrease in accumulation of cells at S phase in presence of adriamycin by BrdU/PI-based cell cycle analysis; type: functional
Summary of the method: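 Cell cycle by BrdU/PI staining and flow cytometry, giving G1, S and G2 fractions. Cells received 0.005 µg/ml adriamycin with or without 2 µM GSK343, or DMSO. Mean ± SD.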

MDA-MB-436 [15] = test: Effect on human MDA-MB-436 cells assessed as increase in global 5hmc level by dot analysis; type: functional, cell-based
Summary of the method: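 Global 5hmC measured by dot blot on genomic DNA from cells given GSK343 or carrying EZH2 knock-down, with DMSO or scrambled shRNA as controls. DNA denatured in 0.1 M NaOH at 99 °C for 5 min, then neutralized with ammonium sulfate pH 7.0. 5 µg spotted, UV-crosslinked, probed with anti-5hmC for 1 h at room temperature, ECL detection, dot intensity quantified. Mean ± SD.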

MCF7 [16] = test: Effect on human MCF7 cells assessed as increase in TET2 transcription by qRT-PCR analysis; type: functional, cell-based; summary of the method: as §1
BT-474 [17] = test: Upregulation of CDKN1A gene in human BT-474 cells at 2 uM by qRT-PCR analysis; type: functional, cell-based
Summary of the method: (§3)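 Relative transcript levels measured by qRT-PCR in cells treated with 2 µM inhibitor, normalised to DMSO-treated control cells. Triplicate experiments unless stated otherwise; mean ± SD reported; unpaired two-tailed Student's t-test at p < 0.05.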

MDA-MB-231 [18] = test: Effect on human MDA-MB-231 cells assessed as increase in TET1 mRNA level by qRT-PCR analysis
MDA-MB-231 [19] = test: Antiproliferative activity in human MDA-MB-231 cells expressing shTET1 assessed as increase in SA-beta-gal positive cells by SA-beta-gal staining analysis (reference value: 9+/-1.5%); type: functional
MDA-MB-231 [20] = test: Antiproliferative activity against human MDA-MB-231 cells assessed as downregulation of cyclin A by immunoblot analysis; type: functional, cell-based; summary of the method: as §2
MDA-MB-231 [21] = test: Effect on human MDA-MB-231 cells expressing shTET1 assessed as reduction in PCNA by immunoblot analysis; type: functional, cell-based
MCF7 [22] = test: Effect on human MCF7 cells assessed as decrease in H3K27me3 level at 2 uM in presence of adriamycin by immunoblot analysis; type: functional, cell-based
Summary of the method: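 Immunoblot of MDA-MB-231 and MCF7 lysates after 0.005 µg/ml adriamycin with or without 2 µM GSK343, or DMSO. α-Tubulin and total H3 used as loading controls.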

BT-474 [23] = test: Antiproliferative activity against human BT-474 cells assessed as increase in global H3K9me3 expression level by immunoblot analysis; type: toxicity, cell-based; summary of the method: as §2
BT-474 [24] = test: Upregulation of TP53 gene in human BT-474 cells at 2 uM by qRT-PCR analysis; type: functional, cell-based; summary of the method: as §3
SK-BR-3 = test: Cytotoxicity against human SK-BR-3 cells assessed as increase in cell death at 10 uM for 2 days by Guava viacount assay; type: toxicity, cell-based; details: sk-br-3, 48 h, time 2 day
Summary of the method: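 Cells plated at 2 × 10^4 (24-well) or 1 × 10^5 (12-well), exposed to a range of GSK343 concentrations for 2 days against DMSO solvent control; cell number and viability read by Guava ViaCount flow cytometry, relative to DMSO. Triplicate; mean ± SD.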

MDA-MB-231 [25] = test: Upregulation of TP53 gene in human MDA-MB-231 cells at 2 uM by qRT-PCR analysis; type: functional, cell-based; summary of the method: as §3

Measured: Activity

CCCc1cc(C)[nH]c(=O)c1CNC(=O)c1cc(-c2ccnc(N3CCN(C)CC3)c2)cc2c1cnn2C(C)C
inactive: MDA-MB-436 [3] | MDA-MB-231 [5] | MCF7 [10] | MDA-MB-436 [11] | MDA-MB-436 [12] | MCF7 [16] | BT-474 [17] | MDA-MB-231 [21] | MCF7 [22] | BT-474 [24]
12.3%: MDA-MB-231 [19]
Non-Toxic: MCF7 [9] | BT-474 [23] | SK-BR-3
active: all other assays above
